CYP2C9 activ – increases human cytochrome P450 2C9 activity. P11712. recombinant CYP2C9, luciferin-H conversion, luminescence; active compounds read high; factor 1 = untreated enzyme, 0 = blocked. activation factor at 5 µM. 96,000 tested, 1.4% active. AID 1024;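 active = activation factor of 2 or more for CYP2C9 at a 5 µM dose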;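 note: 0 = sulfaphenazole-blocked wells and 1 = vehicle-only wells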
CYP2C19 act – activators of human cytochrome P450 2C19; recombinant CYP2C19, luciferin-H EGE luminescence; active compounds read high; 0 = fully inhibited enzyme, 1 = untreated enzyme; 96,000 tested, under 10 active; activation factor at 5 µM; AID 1025;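 active = activation factor of at least 2 at 5 µM in the primary screen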;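 note: 0 = wells with 2.5 mM tranylcypromine and 1 = vehicle-only wells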
tolC growth inh – E. coli tolC mutant growth inhibition; growth inhibition, % at 10 µM (by protocol); AID 573; 65,000 tested, 2.2% active; E. coli BW25113 tolC mutant growth, OD615;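 active = growth inhibition at or above a cutoff equal to the mean over every tested compound plus 3 SD, cut at about 60% in these data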;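 note: growth measured after 20 h incubation at 37 °C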
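Test system: E. coli BW25113 ΔtolC::kan bacteria | Medium: Kanamycin-containing LB broth (50 µg/mL) | Dosing: One dose of 10 µM final | Times: 20 h incubation with compound, 37 °C | Detection: Optical density read at 615 nm | Read-out basis: Percent growth inhibition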
CYP2C19 inhib – blocks human cytochrome P450 2C19; P33261; CYP2C19 Supersomes, luciferin-H EGE luminescence, 30 min; inhibition, % at 5 µM; 96,000 tested, 21% active; AID 778;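 active = CYP2C19 inhibition above a set limit at 5 µM in the primary screen, cut at about 50% in these data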;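 note: plate controls were negative control wells for no effect and 2.5 mM tranylcypromine positive control for full effect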
Ecoli WT expand – E. coli BW25113 growth inhibition, expanded screen. OD600 absorbance. growth inhibition, % at 100 µM. 98,000 tested, 0.15% active. AID 710;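 active = growth inhibition above about 50% at one test dose, limit read from the data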;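 note: growth measured after 20 h incubation at 37 °C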
CYP2C9 inh – blocks human cytochrome P450 2C9 | inhibition, % at 5 µM | 96,000 tested, 20% active | AID 777 | CYP2C9 Supersomes, luciferin-H conversion, luminescence;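 active = blocking of liver enzyme CYP2C9 beyond about 50% at 5 µM, limit read from the data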
Numbers without * were called inactive. An excerpt weighted towards active compounds, which were near 29% of everything screened.

`O=C(CCNS(=O)(=O)c1cccc2nonc12)NCc1cccs1` gave CYP2C9 activ 2*, CYP2C19 act 0.8, tolC growth inh -11, CYP2C19 inhib 16, Ecoli WT expand 14 and CYP2C9 inh -101.
CC(C)(C)c1ccc(S(=O)(=O)N2CCCCC2C(=O)NCc2ccccn2)cc1 (stereo not given) was read as CYP2C9 activ 1.2, CYP2C19 act 0.4, tolC growth inh 10, CYP2C19 inhib 63*, Ecoli WT expand 5 and CYP2C9 inh -22.
CC1(C)CN2C(=S)N(c3ccccc3)C(c3ccccc3)N2C1 (stereo not given) was read as CYP2C9 activ 0.3, CYP2C19 act 0.3, CYP2C19 inhib 67*, Ecoli WT expand -6 and CYP2C9 inh 66*.
For CCOC(=O)c1cc2c(C)n(-c3ccc(C)cc3)c(C)c2ccc1=O the results were CYP2C9 activ 0.4, CYP2C19 act 0.6, CYP2C19 inhib 39, Ecoli WT expand 4 and CYP2C9 inh 59*.
For CC(C)c1ccc(NC(=O)C(c2ccc3c(c2)OCO3)N2CCC3(CC2)OCCO3)cc1 (stereo not given) the results were CYP2C9 activ 0.9, CYP2C19 act 0.9, tolC growth inh 49, CYP2C19 inhib 6, Ecoli WT expand -11 and CYP2C9 inh 8.
`CCOC(=O)c1c(C)[nH]c(C(=O)OCC(=O)NC2CCS(=O)(=O)C2)c1C` (stereo not given) gave CYP2C9 activ 0.9, CYP2C19 act 1.1, CYP2C19 inhib -11, Ecoli WT expand -1 and CYP2C9 inh 8.
`Cc1nc(Nc2nc3ccccc3o2)nc2c1CCC2` gave CYP2C9 activ 0.9, CYP2C19 act 0.7, tolC growth inh 9, CYP2C19 inhib 29, Ecoli WT expand 8 and CYP2C9 inh 6.
Cc1ccc(SCCNC(=O)C(CO)(CO)CO)cc1 was read as CYP2C9 activ 1.1, CYP2C19 act 1.1, tolC growth inh 1, CYP2C19 inhib -5, Ecoli WT expand 5 and CYP2C9 inh -8.
Screening Cc1cc(C)c(C#N)c(N2CCN(Cc3ccccc3)CC2)n1 returned CYP2C9 activ 0.5, CYP2C19 act 0.4, CYP2C19 inhib 62*, Ecoli WT expand 16 and CYP2C9 inh 50*.
O=C(CSc1ccc2nnc(-c3ccccn3)n2n1)N1CCN(c2ccccc2)CC1 was read as CYP2C9 activ 1, CYP2C19 act 0.6, tolC growth inh -7, CYP2C19 inhib 38, Ecoli WT expand 3 and CYP2C9 inh -1.
CCOC(=O)C1CCCN(c2nc3ccccc3nc2C(C#N)C(=O)OCC)C1 (stereo not given) was read as CYP2C9 activ 0, CYP2C19 act 0.1, tolC growth inh 53, CYP2C19 inhib 93*, Ecoli WT expand -3 and CYP2C9 inh 96*.
Screening Cc1ccc(NC(=O)NC(=O)N(c2ccccc2)S(C)(=O)=O)cc1 returned CYP2C9 activ 1, CYP2C19 act 0.9, tolC growth inh -17, CYP2C19 inhib 10, Ecoli WT expand -18 and CYP2C9 inh -4.
`CCOC(=O)c1cnc2c(-c3ccccc3)cnn2c1N` gave CYP2C9 activ 0.4, CYP2C19 act 0.4, tolC growth inh -3, CYP2C19 inhib 63*, Ecoli WT expand -6 and CYP2C9 inh 57*.
For CCC(C)[C@H](N)c1nnc(SCc2cccc(F)c2)o1 (stereo not given in full) the results were CYP2C9 activ 1.1, CYP2C19 act 0.4, tolC growth inh -6, CYP2C19 inhib 62*, Ecoli WT expand 9 and CYP2C9 inh -6.
`O=C(/C=C/c1ccco1)NC(=S)Nc1cccc(-c2nc3ccccc3o2)c1` gave CYP2C9 activ 0.6, CYP2C19 act 0.9, CYP2C19 inhib 13, Ecoli WT expand -5 and CYP2C9 inh 39.
ONC=Nc1cccc2nonc12 was read as CYP2C9 activ 0.9, CYP2C19 act 1, tolC growth inh -26, CYP2C19 inhib 2, Ecoli WT expand 7 and CYP2C9 inh 6.
For Cc1ccccc1Cn1c(=N)n(CC(=O)c2ccco2)c2ccccc21 the results were CYP2C9 activ 1, CYP2C19 act 1, tolC growth inh 37, CYP2C19 inhib 3, Ecoli WT expand -9 and CYP2C9 inh 0.
Screening CCn1cc(C(=O)OC(C)C(=O)Nc2c(C)n(C)n(-c3ccccc3)c2=O)c(=O)c2ccc(C)nc21 (stereo not given) returned CYP2C9 activ 1, CYP2C19 act 1, tolC growth inh 99*, CYP2C19 inhib 0, Ecoli WT expand 26 and CYP2C9 inh 4.

High-throughput results (PubChem BioAssay)
